From publication PMC8146373 (Biochemical pharmacology, 2021)

Tests used:
[1] = biological target: T1, SCTR (Homo sapiens, UniProt P47872); test: SCTR PAM; assay type: cell-based
[2] = biological target: T1, SCTR; test: SCTR Sec-FL; assay type: cell-based
[3] = biological target: SNAP-SCTR (Homo sapiens, UniProt P47872); test: TR-FRET SNAP-SCTR competition binding with Fluo-Sec, HEK-293 SNAP-SCTR membranes
[4] = biological target: T2, GLP-1R (Homo sapiens, UniProt P43220); test: GLP-1R PAM; assay type: cell-based
[5] = biological target: T2, GLP-1R; test: GLP-1R agonist cAMP accumulation assay, GLP-1R-overexpressing HEK-293T cells; assay type: cell-based
[6] = biological target: T2, GLP-1R; test: Allosteric activity studies; assay type: cell-based
[7] = biological target: T3, GLP-1R (Rattus norvegicus, UniProt P32301); test: cAMP assay; assay type: cell-based; settings: INS-1 cells, 12.5 μM compound
T3 sequence (P32301 22-463): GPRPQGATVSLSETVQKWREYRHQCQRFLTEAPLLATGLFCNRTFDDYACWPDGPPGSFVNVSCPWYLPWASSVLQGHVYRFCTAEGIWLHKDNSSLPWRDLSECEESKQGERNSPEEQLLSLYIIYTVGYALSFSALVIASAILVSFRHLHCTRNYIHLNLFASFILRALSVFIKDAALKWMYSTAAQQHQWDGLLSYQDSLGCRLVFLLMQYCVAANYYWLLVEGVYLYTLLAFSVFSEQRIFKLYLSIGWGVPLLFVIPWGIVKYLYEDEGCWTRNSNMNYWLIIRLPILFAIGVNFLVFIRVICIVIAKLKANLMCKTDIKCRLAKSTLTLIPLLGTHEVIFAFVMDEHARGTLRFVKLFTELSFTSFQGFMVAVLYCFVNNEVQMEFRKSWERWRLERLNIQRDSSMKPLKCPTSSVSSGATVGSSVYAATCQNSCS
How it was run: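 INS-1 832/13 cells (passage 18–29) were detached at 80–90% confluency, spun 300xg for 3 min and diluted in stimulation buffer. […] Cells were incubated 30 min at RT. LANCE Ultra detection (Eu-cAMP, ULight antibody) was read as TR-FRET after 60 min at RT.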

[8] = system: INS-1 832/13 cells; test: Glucose stimulated insulin secretion; assay type: cell-based, rat; settings: 20 μM compound, 15 mM glucose
[9] = biological target: T2, GLP-1R; test: cAMP wash-out experiment, GLP-1R-overexpressing HEK-293T cells; assay type: cell-based; settings: 25 μM compound, triple wash
[10] = biological target: GLP-1R C347A (Homo sapiens, UniProt P43220, C347A); assay type: cell-based; settings: 12.5–25 μM compound
How it was run: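 HEK-293 cells were transfected with 0.5 μg DNA/well of GLP-1R WT or C347A construct and harvested after 24 h into stimulation buffer. Cells were added to wells with DMSO or 12.5–25 μM compound. […] HTRF cAMP readout; four-parameter variable-slope fit; duplicates, ≥3 experiments.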

[11] = biological target: SCTR K317A (Homo sapiens, UniProt P47872, K338A); test: Mutational study, cAMP assay in HEK-293 cells transiently expressing SCTR K317A; assay type: cell-based; settings: 12.5–25 μM compound
[12] = biological target: SCTR K317C (Homo sapiens, UniProt P47872, K338C); test: Mutational study, cAMP assay in HEK-293 cells transiently expressing SCTR K317C; assay type: cell-based; settings: 12.5–25 μM compound
Chain of SCTR K317C (P47872 22-440 K338C limits assumed): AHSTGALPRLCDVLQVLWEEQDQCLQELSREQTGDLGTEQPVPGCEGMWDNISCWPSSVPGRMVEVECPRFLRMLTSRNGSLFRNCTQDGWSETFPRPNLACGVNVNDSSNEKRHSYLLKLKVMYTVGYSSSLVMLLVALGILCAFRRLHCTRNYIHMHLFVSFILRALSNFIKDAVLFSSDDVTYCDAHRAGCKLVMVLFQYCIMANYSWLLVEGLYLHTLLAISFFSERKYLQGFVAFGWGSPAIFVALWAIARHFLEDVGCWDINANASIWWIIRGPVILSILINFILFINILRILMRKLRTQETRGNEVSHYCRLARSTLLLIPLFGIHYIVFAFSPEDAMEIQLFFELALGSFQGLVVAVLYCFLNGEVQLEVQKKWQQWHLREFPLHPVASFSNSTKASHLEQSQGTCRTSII
Chain of SCTR K317C (P09683 28-54 partner limits assumed): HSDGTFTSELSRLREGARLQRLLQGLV

T2 sequence (P43220 24-463): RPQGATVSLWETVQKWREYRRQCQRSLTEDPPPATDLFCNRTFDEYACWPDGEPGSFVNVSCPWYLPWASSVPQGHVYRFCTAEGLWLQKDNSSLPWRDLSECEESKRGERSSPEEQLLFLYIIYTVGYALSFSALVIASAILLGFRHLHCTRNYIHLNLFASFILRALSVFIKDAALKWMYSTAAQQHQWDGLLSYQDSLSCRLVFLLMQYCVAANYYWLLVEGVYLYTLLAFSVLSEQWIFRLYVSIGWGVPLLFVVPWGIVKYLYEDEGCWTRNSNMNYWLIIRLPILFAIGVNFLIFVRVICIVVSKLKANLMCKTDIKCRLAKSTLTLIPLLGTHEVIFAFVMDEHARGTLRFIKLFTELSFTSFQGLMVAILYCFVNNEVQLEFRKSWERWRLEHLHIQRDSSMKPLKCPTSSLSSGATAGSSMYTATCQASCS
T1 sequence (P47872 23-440): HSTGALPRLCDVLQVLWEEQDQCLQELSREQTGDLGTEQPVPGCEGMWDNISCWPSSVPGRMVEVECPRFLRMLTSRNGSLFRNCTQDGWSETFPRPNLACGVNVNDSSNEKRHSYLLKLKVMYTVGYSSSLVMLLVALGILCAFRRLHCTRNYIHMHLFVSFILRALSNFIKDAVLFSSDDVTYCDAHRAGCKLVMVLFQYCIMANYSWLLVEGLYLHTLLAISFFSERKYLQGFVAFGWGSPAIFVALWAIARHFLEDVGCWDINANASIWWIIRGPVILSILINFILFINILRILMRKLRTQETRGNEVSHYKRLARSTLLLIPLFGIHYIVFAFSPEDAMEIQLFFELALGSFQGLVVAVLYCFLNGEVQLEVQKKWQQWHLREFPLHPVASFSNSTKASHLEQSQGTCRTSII
Chain of SNAP-SCTR (P47872 23-440): as above
Chain of GLP-1R C347A (P43220 24-463 C347A): as the sequence (P43220 24-463) above, with C324A counted along it
Chain of SCTR K317A (P47872 22-440 K338A limits assumed): as the sequence (P47872 22-440 K338C limits assumed) above, with C317A counted along it

EC50 [1]: 24 ± 12 µM | Emax ([1]; CHO-K1, read-out: SCTR PAM (3-pep mix) Emax): 51 ± 25% | EC50 [2]: 31 ± 19 µM | Emax ([2]; CHO-K1, read-out: SCTR Sec-FL (PAM) Emax): 42 ± 2% | EC50 [3]: 17 ± 14 µM | Emax ([3]; read-out: SNAP-SCTR Binding Emax): 152 ± 11% | EC50 [4]: 0.8 ± 0.2 µM | selectivity toward GLP-1Rs (over SCTR PAM potency) ([4]; GLP-1R EC50 vs SCTR PAM EC50): 30 fold | GLP-1R PAM (GLP-1) Emax ([4]; cAMP, EC20 of GLP-1, mean ± SD, n.d. = not detected): 76 ± 22% | EC50 [5]: 0.8 ± 0.6 µM | GLP-1R agonist Emax ([5]; cAMP, no peptide ligand, mean ± SD, n.d. = not detected): 91 ± 16% | Kb [6]: 3 µM | cooperativity factor α, GLP-1(9–36) ([6]; GLP-1R-overexpressing cells): 137 | cooperativity factor β, GLP-1(9–36) ([6]; GLP-1R-overexpressing cells): 5.5 | increase of efficacy of GLP-1(9–36) [7]: 106% | receptor activation by GLP-1(9–36) in presence of compound [7]: around 50% | intrinsic activity (elevation of basal response), added before or after the wash step [9]: substantial intrinsic activity | cooperative (PAM) effects on GLP-1(9–36) at GLP-1R C347A compared to WT [10]: eradicated | intrinsic agonist activity at GLP-1R C347A compared to WT [10]: eradicated
Compound: CC[S+]([O-])c1nc(-c2cccc(OCc3ccccc3)c2)cc(C(F)(F)F)n1 (stereo not shown) [BETP, 4-(3-(Benzyloxy)phenyl)-2-(ethylsulfinyl)-6-(trifluoromethyl)pyrimidine]
effect on GLP-1 treatment [7]: did not show a significant positive effect | insulin secretion with GLP-1(9–36) co-stimulation ([8]; 1 μM GLP-1(9–36)): elevated insulin secretion | interaction between compound and GLP-1(9–36) treatment (two-way ANOVA) [8]: significant interactions | insulin secretion in the absence of GLP-1(9–36) ([8]; vs DMSO): significantly enhanced | potentiating effects at SCTR K317A compared to WT [11]: neither mutating Lys-317 to alanine nor to cysteine had an impact | potentiating effects at SCTR K317C compared to WT [12]: neither mutating Lys-317 to alanine nor to cysteine had an impact
